# Compound activity deposited in PubChem BioAssay by several laboratories.
# BCLXL inh = inhibitors of human Bcl-xL, primary screen, biochemical, fluorescence polarization, HTS. GST-Bcl-xL / FITC-Bim BH3 peptide fluorescence polarization. hit rate 0.7% among 320,000. AID 2129, 2009. inhibition, % at 10.9 µM. Bcl-2-like protein 1 (Homo sapiens), Q07817;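 active = inhibition above the mean of all tested compounds plus 3 SD, cutoff set per campaign, cut at about 30% in these data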;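 note: 0% = DMSO wells and 100% = unlabeled Bim-BH3 peptide competitor; inhibitors lower millipolarization by displacing the labeled peptide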
# Target sequence (Q07817 whole entry, looked up): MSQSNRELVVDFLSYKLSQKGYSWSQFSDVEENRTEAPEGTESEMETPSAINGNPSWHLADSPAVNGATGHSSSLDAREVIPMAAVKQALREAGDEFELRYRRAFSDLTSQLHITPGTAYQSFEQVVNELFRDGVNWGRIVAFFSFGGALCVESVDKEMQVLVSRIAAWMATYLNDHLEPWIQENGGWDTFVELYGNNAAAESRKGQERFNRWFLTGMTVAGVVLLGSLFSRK
# GLD-1 RNA inh = GLD-1/TGE RNA complex disruptors, primary screen, biochemical, fluorescence polarization; Female germline-specific tumor suppressor gld-1 (Caenorhabditis elegans), Q17339; purified GLD-1 + fluorescein TGE RNA; inhibition, % at 5.96 µM; hit rate 0.44% among 320,000; AID 2280, 2010;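 active = percent inhibition above a per-plate cutoff, the plate mean of test compounds plus 3 SD, cut at about 30% in these data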;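 note: 0% = DMSO wells with GLD-1 and probe and 100% = wells lacking GLD-1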
# VIM-2 inhibitor = VIM-2 metallo-beta-lactamase inhibitors, primary screen, biochemical, epi-absorbance readout, Pseudomonas aeruginosa enzyme; hit rate 0.89% among 290,000; purified VIM-2, nitrocefin hydrolysis, epi-absorbance fluorescence; inhibition, % at 5.6 µM;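 active = inhibition above the mean of all tested compounds plus 3 SD, cutoff set per screening run, cut at about 7.5% in these data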;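 note: red hydrolysis product quenches plate fluorescence so inhibitors raise well fluorescence; 0% = enzyme with DMSO and 100% = DMSO without enzyme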
# IMP-1 inh = IMP-1 metallo-beta-lactamase inhibitors, primary screen, biochemical, epi-absorbance readout, Pseudomonas aeruginosa enzyme; purified IMP-1, nitrocefin hydrolysis, epi-absorbance fluorescence; AID 1556, 2009; inhibition, % at 5.6 µM; hit rate 0.45% among 290,000; metallo-beta-lactamase IMP-1 (Pseudomonas aeruginosa);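 active = inhibition above the mean plus 3 SD of all compounds in the same screening run, cut at about 4.5% in these data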;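 note: 0% = IMP-1 with DMSO and 100% = DMSO wells lacking enzyme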
#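 System – purified recombinant IMP-1 beta-lactamase · Input – IMP-1 dispensed at 0.2 nM · Timing – 15 min preincubation plus 25 min reaction at 25 °C · Signal – Epi-absorbance fluorescence, 480 nm excitation, 530 nm emission · Measure – percent IMP-1 inhibition derived from blank-referenced optical density · Controls – Enzyme-plus-DMSO low control, enzyme-free DMSO high control · Replication – singlicate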
# MEX-5 binding = MEX-5 zinc finger RNA-binding disruptors – biochemical, C. elegans, fluorescence polarization, MLPCN library, primary screen | Zinc finger protein mex-5 (Caenorhabditis elegans), Q9XUB2 | MEX-5/FITC-TCR2 RNA binding; active compounds read low | activity score (negative = inhibition of binding), % at 10 µM | hit rate 0.38% among 300,000;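 active = inhibition past about -25% in most replicates, and total fluorescence under double the plate's negative control median, limit read from the data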;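 note: 0% = DMSO and -100% = 5 µM competing unlabeled TCR2 RNA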
# EBV gp42 block = Epstein-Barr virus gp42 inhibitors, primary screen, biochemical, uHTS, fluorescence polarization | Glycoprotein 42 (Epstein-Barr virus (strain AG876)), Q1HVG2 | Fluorescence polarization binding assay, mP read-out | inhibition, % (tested at 21.74 µM) | hit rate 0.42% among 220,000 | AID 1085, 2008; in the data active = inhibition above about 50%
# Target sequence (Q1HVG2 whole entry, looked up): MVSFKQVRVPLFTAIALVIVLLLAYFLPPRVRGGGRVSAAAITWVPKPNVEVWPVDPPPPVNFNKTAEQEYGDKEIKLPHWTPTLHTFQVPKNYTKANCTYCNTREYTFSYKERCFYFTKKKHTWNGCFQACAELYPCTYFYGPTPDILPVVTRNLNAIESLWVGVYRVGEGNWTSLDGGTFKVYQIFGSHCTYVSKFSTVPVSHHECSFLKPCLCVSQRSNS
# * hit, by the source's call; ? = inconclusive; nt = not tested or not shown; ! = not confirmed by another sample. Most compounds without a hit are left out; they make up all but 2.2% or so of the library.
SMILES,BCLXL inh,GLD-1 RNA inh,VIM-2 inhibitor,IMP-1 inh,MEX-5 binding,EBV gp42 block
O=C(NCC1CCCO1)c1nn2c(C(F)(F)F)cc(-c3cc(Br)cs3)nc2c1Br (stereo not drawn),7,-3,4,2,-53*,nt
O=C(O)c1cc(-c2ccco2)nc2ccc(Br)cc12,96*!,68*!,-4,-3,-17,2
COc1cccc(-c2cc(C(F)(F)F)nc(N3CCC(C)CC3)n2)c1,2,-1,-2,4.5*,-2,-2
Cc1ccc(NC(=O)COC(=O)c2ccc(NC(=O)CC#N)cc2)cc1S(=O)(=O)N1CCOCC1,nt,-8,nt,nt,nt,nt
COc1ccccc1NC(=O)C1=C(C)NC(=O)NC1c1ccccc1[N+](=O)[O-] (stereo not drawn),14,3,-5,-5,-5,-5
CN(CC(=O)Nc1c(Cl)cccc1Cl)C(=O)CCC1CCCC1,-3,-14,1,0,1,nt
CC1=CC2=C(OC1N(C)C)c1cccc3cccc(c13)C2=O (stereo not drawn),122*,110*,3,7.3*,-22,49
Cc1cc(OCC(=O)c2cccc(C(F)(F)F)c2)n2cnnc2n1,3,5,-3,-3,-3,-6
COc1ccccc1CNC(=O)CCCn1nc(C)n2ccnc2c1=O,-1,-6,-1,-3,0,nt
CCOC(=O)N1CCN(CC(O)COc2ccccc2[N+](=O)[O-])CC1 (stereo not drawn),3,1,-5,-4,0,nt
Nc1cccc(Nc2ccccc2)c1,50*,-72,-2,-4,1,-3
O=C(NC(=S)N(CCO)Cc1ccccc1)c1cc(Br)ccc1Cl,6,4,-5,-3,2,4
CC(C)(C)C(=O)Nc1ccccc1N1CCN(c2ccc(F)cc2)CC1,-6,0,0,1,1,nt
CN(C(=S)NC(=O)c1ccccc1)c1c(N)n(Cc2ccccc2)c(=O)[nH]c1=O,7,-3,-1,-4,-1,5
COC(=O)[C@H](CCSC)NC(=O)NC1CCN(Cc2ccccc2)CC1,16,10,-4,-1,-36*,-19
Cc1ccc2c(CN3CCN(Cc4ccccc4)CC3)cc(=O)oc2c1C,4,-3,9.9*,0,0,nt
Cc1sc2c(=O)n3c(nc2c1C(=O)NC1CCCCC1)CCCCC3,6,-3,-1,-1,1,-4
COc1ccc(C(=O)NCc2ccc3c(c2)cc(C)n3C)cc1OC,37*,23,0,-2,-2,-9
CCN(CC)C(=O)CSc1nc2c(sc(=S)n2CC)c(=O)n1-c1ccccc1,3,-2,-1,-3,2,4
O=C1c2cc(F)ccc2-n2c1nc1ccccc1c2=O,8,-8,4,-1,-33*,nt
COc1ccc(NC(=O)c2cc(S(=O)(=O)N3CCc4ccccc43)cn2C)cc1OC,6,3,-2,-1,-3,nt
COC(=O)C1CCN(C2=C(NS(=O)(=O)c3ccc(Cl)cc3)C(=O)c3ccccc3C2=O)CC1,7,2,8.4*,-1,2,1
N#Cc1c(=O)c2nc(NCc3ccccc3)ncc2n2ccccc12,44*,20,1,0,-4,7
O=C(NC1CC1)C1=C[C@H](c2coc3ccccc3c2=O)C[C@H](OCc2ccc(CO)cc2)O1,17,11,nt,nt,-7,nt
O=C(Nc1ccnn1C1CCN(C(=O)c2cccc(Cl)c2)CC1)C1CC1,-2,-3,3,0,0,nt
SMILES,BCLXL inh,GLD-1 RNA inh,VIM-2 inhibitor,IMP-1 inh,MEX-5 binding,EBV gp42 block
CN(/N=C/c1ccncc1)C1=NS(=O)(=O)c2ccccc21,5,0,9.9*,-3,1,-5
COc1ccc(C#Cc2c(-c3ccccc3)n(-c3ccccc3)c3ccc(CO)cc23)cc1,nt,0,nt,nt,nt,nt
COc1cc2c(cc1OC)-c1cc3ccc4c(c3c[n+]1CC2)OCO4,170*,40*,1,1,?,126*
COC(=O)CCC(=O)OC1(C)C(=O)C2=CN(CCCCO)C(c3ccc(OC)cc3)=CC2=C(Br)C1=O (stereo not drawn),32*,26,0,-2,-18,nt
CC(C)(C)c1cc[n+](-c2[nH]c(=O)sc2/C=N/N=C(\[O-])c2cccnc2)cc1,2,2,-5,-5,-1,nt
Oc1cc2c(cc1CN1CCN(c3ncccn3)CC1)OCO2,4,6,0,-2,1,nt
Cc1ncsc1CCSc1n[nH]c(=O)n1-c1ccccc1,-10,-10,1,0,1,-2
CN1CCN(CCCNC(=O)c2ccc3c(Cl)c4c(nc3c2)CCCC4)CC1,1,4,9.4*,0,2,nt
NC(=S)Nc1ccc(S(=O)(=O)c2ccc(NC(N)=S)cc2)cc1,3,-2,-5,11*,3,nt
CCCOc1ccc(C(=O)NNC(=O)CCNC(=O)c2ccco2)cc1OC,0,4,nt,nt,0,nt
N=c1c(C(=O)NCc2ccco2)cc2c(=O)n3ccccc3nc2n1Cc1ccccc1,38*,11,2,-4,-5,8
O=C(Cn1nc(C(=O)O)c2ccccc2c1=O)Nc1cc(S(=O)(=O)N2CCOCC2)ccc1Cl,nt,-7,nt,nt,nt,nt
CCN(CC)C(=O)c1ccc(/C=C/c2c[nH]c3ccccc23)[n+](C)c1,-68,-166,6,4.8*,?,-252
CCN(CC)c1ccc(C=C2C(=O)OC(C)(C(C)(C)C)OC2=O)cc1 (stereo not drawn),-21,-5,nt,nt,-69*,nt
CN1CCc2c(OCc3ccc(F)cc3)cccc2C1=O,-2,7,1,23*,-1,4
